# Source: PubChem (Broad Institute)
# Most compounds without a hit are left out; they make up all but 2.9% or so of the library.
# S100A4 inh HTS: blocks human S100A4 binding to myosin IIA peptide. S100A4/TAMRA-MyoIIA peptide fluorescence polarization. inhibition, % at 10.7 µM. P26447. AID 652163. hit rate 0.14% among 360,000;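 active = mean inhibition of at least 70% across replicates, with every replicate also reaching that level; inconclusive = mean inhibition reaches 70% but some replicates fall short; inactive = mean inhibition below 70%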
# Target sequence (P26447 whole entry, looked up): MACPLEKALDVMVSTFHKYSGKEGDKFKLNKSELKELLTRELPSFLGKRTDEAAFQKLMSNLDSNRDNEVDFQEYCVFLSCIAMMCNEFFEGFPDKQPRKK
#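 Compound dosing: one dose per compound; test system: human S100A4 monomer with TAMRA-labelled myosin IIA peptide; probe or stimulus: TAMRA-labelled myosin IIA heavy-chain peptide probe, 5 nM; medium: HEPES buffer with Ca2+, pH 7.2; schedule: 5 min incubation before reading; benchmarks: neutral control DMSO, positive control TFP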
# DENV2 CPE rescue: DENV2-induced cell death inhibition. DENV2-infected cells, cytopathic effect rescue, plate reader. CPE inhibition, % at 9.99 µM. hit rate 1.7% among 350,000. AID 651640; in the data active = CPE inhibition above about 20%, passing the limit was not always enough; inconclusive = no clear call, values can overlap the other calls; tested in BHK-21 cells;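 also: 0% = median of neutral control wells and 100% = median of positive control wells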
# C2C12 statin: suppressors of simvastatin-induced myotoxicity in C2C12 myotubes | ATP luminescence, 48 h; scaled: DMSO 0, geranylgeraniol control 100 | rescue of ATP level, % at 7.49 µM | hit rate 0.78% among 330,000 | AID 602340;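 active = mean ATP rescue above about 67%, or every replicate alone reaching that limit, limit read from the data, passing the limit was not always enough; inconclusive = no clear call, values can overlap the other calls; inactive = mean under the limit and some replicate under it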;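 also: myotubes were challenged with 10 µM simvastatin during compound exposure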
# SIRT5 block: inhibitors of human sirtuin-5 desuccinylase. Q9NXA8. Purified SirT5, succinyl-peptide AMC, trypsin-coupled fluorescence. inhibition, % at 15 µM. hit rate 1.1% among 330,000. AID 652115; in the data active = inhibition above about 15%; inconclusive = no clear call, values can overlap the other calls
# Target sequence (Q9NXA8 whole entry, looked up): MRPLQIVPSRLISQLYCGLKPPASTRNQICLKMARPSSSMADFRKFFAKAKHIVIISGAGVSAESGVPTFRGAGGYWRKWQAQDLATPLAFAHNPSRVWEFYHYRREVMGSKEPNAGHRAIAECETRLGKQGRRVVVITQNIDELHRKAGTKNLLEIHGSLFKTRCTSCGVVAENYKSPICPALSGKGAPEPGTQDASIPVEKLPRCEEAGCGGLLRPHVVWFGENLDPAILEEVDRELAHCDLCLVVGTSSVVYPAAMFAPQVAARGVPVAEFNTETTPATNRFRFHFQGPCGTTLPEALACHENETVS
# PGC1a acetyl inh: lowers PGC1a acetylation signal in U2OS cells. inhibition, % at 15.6 µM. AlphaScreen anti-acetyl-lysine; with virally co-expressed GCN5 acetyltransferase. hit rate 0.17% among 350,000;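 active = every replicate shows inhibition of at least 40%; inconclusive = mean inhibition at least 40% but some replicate below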;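 also: 0% = neutral control wells and 100% = positive control wells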
# Numbers without * were called inactive; ? = inconclusive; / = no result given.
SMILES,S100A4 inh HTS,DENV2 CPE rescue,C2C12 statin,SIRT5 block,PGC1a acetyl inh
C[C@H]1CN([C@@H](C)CO)C(=O)c2cc(NC(=O)c3ccncc3)ccc2O[C@@H]1CN(C)Cc1ccc(Oc2ccccc2)cc1,-17.3,-1.5,-19.3,-4.2,-11.8
OC[C@H]1Nc2ccc(-c3ccc(F)cc3)cc2[C@H]2[C@@H]1CCN2Cc1ccc(F)cc1,/,-26.6,28.6,/,13.9
O=C(NNC(=O)c1ccccc1F)c1ccc(-c2ccccc2Cl)o1,6.2,21.0*,-5.3,-1.4,0.4
CCCNC(=O)N(C)C[C@@H]1Oc2cc(C#CC(C)(C)O)ccc2S(=O)(=O)N([C@@H](C)CO)C[C@H]1C,-4.0,?,10.6,-3.6,16.3
Cc1cc(NC(=O)COC(=O)Cn2[nH]c(=O)c3ccccc3c2=O)c([N+](=O)[O-])cc1C,-8.6,52.1*,/,/,/
COCC(=O)Nc1ccc2c(c1)C(=O)N(C)[C@@H]1CC[C@H](CC(=O)O)O[C@@H]1CO2,/,-1.8,7.3,/,-8.0
C=C(NC(=O)C(=C)NC(=O)c1csc(C2=NC3c4csc(n4)C4NC(=O)c5csc(n5)C(C(C)(O)C(C)O)NC(=O)C5CSC(=N5)/C(=C/C)NC(=O)C(C(C)O)NC(=O)c5csc(n5)C3(CC2)NC(=O)C(C)NC(=O)C(=C)NC(=O)C(=C)NC(=O)C(C(C)C)NC2C=Cc3c(C(C)O)cc(nc3C2O)C(=O)OC4C)n1)C(N)=O (centres undefined),-7.6,60.5*,/,3.1,/
CN(C)CC(=O)N1[C@H](CO)[C@@H](c2ccc(C#CC3CCCC3)cc2)[C@@H]1C#N,-1.0,34.1*,4.1,1.6,-15.6
C[C@@H]1CN([C@H](C)CO)C(=O)c2cc(NC(=O)Nc3cccc4ccccc34)ccc2O[C@@H]1CN(C)Cc1ccc2c(c1)OCO2,7.2,-0.4,19.7,15.1*,-1.4
Cc1cccc(Cl)c1NC(=O)NCCCN1CCCCC1C (centres undefined),1.3,-4.2,/,23.1*,/
COc1ccc2c3c(n(C)c2c1)[C@@H](CO)N(Cc1ccccn1)CC31CN(C(=O)NC(C)C)C1,0.5,18.5,/,1.2,3.5
C/C(=N\NC(=O)CN1CCN(S(=O)(=O)c2ccc(C)cc2)CC1)c1ccc(O)cc1,-4.3,/,4.2,15.0*,-0.9
CO[C@@H]1CN(C)C(=O)c2ccc(NC(=O)c3ccc4c(c3)OCO4)cc2OC[C@H](C)N(CCC(F)(F)F)C[C@@H]1C,5.5,-2.9,35.3,7.1,9.6
CN(C)c1ccc2c(c1)[C@@H]1C[C@@H](CC(=O)NCc3ccccc3)O[C@H](CO)[C@@H]1O2,-44.9,2.7,0.8,20.3*,-3.6
Cc1ccc(S(=O)(=O)N2CCOCC2)cc1C(=O)NC1CCCCC1,/,/,70.9*,/,-10.3
COc1cccc(CNC(=O)CCC2CCCN(C(=O)C3=CC(=O)CC(C)(C)O3)C2)c1 (centres undefined),-3.0,-3.8,79.2*,0.4,8.3
C[C@@H]1CN([C@H](C)CO)C(=O)Cc2cc(NC(=O)CCCCCC(=O)Nc3ccccc3N)ccc2O[C@H]1CN(C)S(=O)(=O)c1ccccc1,-6.5,?,-4.5,/,16.8
COCCOC(=O)N1C(=O)[C@@]2(c3cc(C#CCCO)ccc31)[C@H](C(=O)N1CCN(c3ncccn3)CC1)[C@H]1C(=O)O[C@H](c3ccccc3)[C@H](c3ccccc3)N1[C@@H]2c1ccccc1OCCO,-0.6,4.0,/,14.4,-6.7
CCN(CC)c1ccc(NC2=C(Cl)C(=O)c3ccccc3C2=O)cc1,/,/,/,/,68.0*
CN(C)CCNC(=O)c1ccc2c(=O)n(Cc3ccc(Cl)cc3)c(=S)[nH]c2c1,1.2,3.7,23.5,-2.9,/
Cc1cccc(C)c1-n1nnnc1C1(C)CCC(=O)N1Cc1cccs1 (centres undefined),-8.0,56.9*,/,-6.1,/
Cc1noc(C)c1S(=O)(=O)N(C)C[C@@H]1Oc2ccc(NC(=O)Cn3cnnn3)cc2C(=O)N([C@@H](C)CO)C[C@@H]1C,4.7,-4.5,-13.5,23.1*,1.2
COc1cccc(C#Cc2ccc([C@H]3[C@H](C#N)N(C(=O)C4CCC4)[C@H]3CO)cc2)c1,-4.6,2.2,-6.6,10.1,10.0
N#C[C@H]1[C@H](c2ccc(C#CC3CCCCC3)cc2)[C@@H](CO)N1C(=O)Cc1ccccn1,-11.6,86.8*,25.4,-0.8,-8.1
CCC(=O)Nc1ccc2c(c1)C(=O)N(C)C[C@H](OC)[C@H](C)CN(Cc1ccccc1OC)[C@@H](C)CO2,-0.2,22.4*,-4.2,0.4,/
SMILES,S100A4 inh HTS,DENV2 CPE rescue,C2C12 statin,SIRT5 block,PGC1a acetyl inh
C/C(=N\Nc1ccc(Cl)c(C(=O)O)c1)c1cccs1,-2.6,7.8,/,4.5,6.5
CC1(C)CC(=O)C(C=NCCN2CCN(C(=S)Nc3ccc(F)cc3)CC2)=C(O)C1,/,/,65.1*,/,-0.4
CCOC(=O)Cn1cc(C(=O)OC)c2ccccc21,/,/,4.9,/,2.1
NC(=O)CCc1c[nH]c2ccccc12,/,/,109.1*,/,-3.8
O=C(c1cccc(F)c1)N1C[C@H]2[C@@H](c3ccccc31)[C@H](CO)N2C(=O)Cc1ccccc1,-1.6,5.1,-13.4,13.0,-4.5
COc1ccc(C(=O)NCC(=O)OCc2ccccc2F)cc1,-7.5,3.1,7.4,31.8*,/
CCC(C)[C@H](NC(=O)NCc1ccccc1)C(=O)O (some centres undefined),/,/,5.3,/,0.3
CC1=C(C(=O)OCC(Br)(Br)Br)C(c2cccc([N+](=O)[O-])c2)NC(=O)N1CCCC(=O)O (centres undefined),-1.7,-0.9,8.2,22.5*,/
C[C@@H]1CN([C@@H](C)CO)S(=O)(=O)c2ccc(C#CC3(O)CCCC3)cc2O[C@@H]1CN(C)C,20.5,-6.3,-0.8,-4.7,-3.6
CCCCCCCCCCCCCCCC[n+]1cccc2ccccc21,-9.6,-4.0,/,6.4,/
CN1c2ccc(-c3cccc(C#N)c3)cc2[C@@H]2[C@@H](CCN2C(=O)Nc2cc(F)ccc2F)[C@@H]1CO,3.9,16.1,-23.8,7.2,3.0
Cc1noc(C)c1NC(=O)N(C)C[C@@H]1Oc2ccc(NS(=O)(=O)c3ccc(F)cc3)cc2C(=O)N([C@H](C)CO)C[C@@H]1C,5.0,1.7,32.9,/,4.0
Cc1ccc(S(=O)(=O)Nc2ccc3c(c2)C(=O)N([C@H](C)CO)C[C@@H](C)[C@H](CN(C)S(C)(=O)=O)OCCCC[C@@H](C)O3)cc1,125.2*,36.0*,/,3.4,-9.2
C/C(=N\Nc1ccc(Cl)c(C(=O)O)c1)c1ccc[nH]1,-1.6,1.7,-5.3,24.2*,-0.5
C[C@@H]1CN([C@H](C)CO)C(=O)Cc2cc(NS(=O)(=O)c3ccc(Cl)cc3)ccc2O[C@@H]1CN(C)Cc1ccc(Cl)c(Cl)c1,-11.7,-0.6,53.7,16.0*,-7.5
CN1C(=O)C(=O)/C(=C(/O)c2ccccc2)C1c1ccc(Br)cc1 (centres undefined),0.5,6.1,-4.3,-3.9,/
Cn1ccc2c(N3CCCC3)cc3c(c21)C1CCC3O1 (centres undefined),8.2,-9.3,-8.5,0.3,4.5
C[C@H]1CCCCO[C@@H](CN(C)Cc2ccc(C(F)(F)F)cc2)[C@@H](C)CN([C@@H](C)CO)C(=O)c2cc(NS(=O)(=O)c3ccc(Cl)cc3)ccc2O1,-8.9,?,/,15.5*,3.6
